Assay [1] has as its target DNA-directed RNA polymerase subunit beta (Escherichia coli O127:H6 (strain E2348/69 / EPEC), UniProt B7UPE2, H526Y). Description: Inhibition of rifamycin-resistant Escherichia coli RNA polymerase H526Y mutant after 10 mins by rolling circle transcription assay in presence of DNA nanocircle template NC45.
Assay [2] concerns the target DNA-directed RNA polymerase subunit beta (Escherichia coli O127:H6 (strain E2348/69 / EPEC), UniProt B7UPE2, D516V). The assay can be described thus: Inhibition of rifamycin-resistant Escherichia coli RNA polymerase D516V mutant after 10 mins by rolling circle transcription assay in presence of DNA nanocircle template NC45.
Assay [3] can be described thus: Inhibition of wild type Escherichia coli RNA polymerase after 10 mins by rolling circle transcription assay in presence of DNA nanocircle template NC45. Summed up: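 Wild-type core enzyme (10 nM final), Ni-NTA purified, with compound at 1.56-100 or 3.12-200 nM, held 10 min at 37 °C in Tris-HCl pH 8.0 buffer with KCl, MgCl2, Triton X-100, DTT and RNase inhibitor. Transcription on 80 nM NC45 circle was started with NTPs (500 µM each). Each compound run in duplicate; IC50 by nonlinear four-parameter logistic regression.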

Assay [4] can be described thus: Inhibition of wild type Mycobacterium tuberculosis RNA polymerase after 10 mins by rolling circle transcription assay in presence of DNA nanocircle template NC45.

pIC50: −log10 of the molar value.

DNA-directed RNA polymerase subunit beta (Escherichia coli O127:H6 (strain E2348/69 / EPEC), UniProt B7UPE2, D516V), sequence (B7UPE2 whole entry D516V): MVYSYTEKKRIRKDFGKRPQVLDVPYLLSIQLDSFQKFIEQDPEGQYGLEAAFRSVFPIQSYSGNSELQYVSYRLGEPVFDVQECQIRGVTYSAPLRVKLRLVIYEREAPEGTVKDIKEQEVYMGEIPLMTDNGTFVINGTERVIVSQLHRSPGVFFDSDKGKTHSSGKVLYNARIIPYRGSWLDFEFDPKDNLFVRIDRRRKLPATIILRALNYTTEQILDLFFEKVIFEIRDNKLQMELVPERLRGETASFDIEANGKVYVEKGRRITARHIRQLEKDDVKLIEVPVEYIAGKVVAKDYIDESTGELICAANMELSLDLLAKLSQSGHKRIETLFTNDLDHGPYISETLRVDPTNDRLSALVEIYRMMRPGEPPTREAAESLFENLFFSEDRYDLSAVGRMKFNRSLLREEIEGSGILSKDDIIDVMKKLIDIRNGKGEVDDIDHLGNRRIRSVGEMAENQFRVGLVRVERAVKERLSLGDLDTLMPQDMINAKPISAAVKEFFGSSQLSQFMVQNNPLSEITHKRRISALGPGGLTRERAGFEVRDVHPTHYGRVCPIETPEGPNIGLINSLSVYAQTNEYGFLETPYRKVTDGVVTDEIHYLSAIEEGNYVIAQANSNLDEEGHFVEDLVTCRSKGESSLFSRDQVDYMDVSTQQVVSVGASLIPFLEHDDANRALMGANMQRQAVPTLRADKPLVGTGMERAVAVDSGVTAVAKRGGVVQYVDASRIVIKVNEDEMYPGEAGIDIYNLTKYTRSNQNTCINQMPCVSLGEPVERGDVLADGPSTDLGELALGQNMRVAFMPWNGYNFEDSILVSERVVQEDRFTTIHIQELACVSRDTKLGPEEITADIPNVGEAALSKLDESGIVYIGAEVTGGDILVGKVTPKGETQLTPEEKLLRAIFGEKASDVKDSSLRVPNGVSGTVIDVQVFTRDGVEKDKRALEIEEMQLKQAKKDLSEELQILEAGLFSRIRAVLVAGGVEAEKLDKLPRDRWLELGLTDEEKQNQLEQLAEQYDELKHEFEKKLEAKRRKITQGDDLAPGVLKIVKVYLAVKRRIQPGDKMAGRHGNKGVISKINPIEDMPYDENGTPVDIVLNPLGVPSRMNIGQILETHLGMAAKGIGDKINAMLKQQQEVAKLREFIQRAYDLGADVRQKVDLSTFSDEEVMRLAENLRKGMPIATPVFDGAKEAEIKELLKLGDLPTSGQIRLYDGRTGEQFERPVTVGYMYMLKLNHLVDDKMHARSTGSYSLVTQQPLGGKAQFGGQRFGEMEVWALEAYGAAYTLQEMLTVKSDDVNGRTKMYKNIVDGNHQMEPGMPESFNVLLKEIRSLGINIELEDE
DNA-directed RNA polymerase subunit beta (Escherichia coli O127:H6 (strain E2348/69 / EPEC), UniProt B7UPE2, H526Y), sequence (B7UPE2 whole entry H526Y): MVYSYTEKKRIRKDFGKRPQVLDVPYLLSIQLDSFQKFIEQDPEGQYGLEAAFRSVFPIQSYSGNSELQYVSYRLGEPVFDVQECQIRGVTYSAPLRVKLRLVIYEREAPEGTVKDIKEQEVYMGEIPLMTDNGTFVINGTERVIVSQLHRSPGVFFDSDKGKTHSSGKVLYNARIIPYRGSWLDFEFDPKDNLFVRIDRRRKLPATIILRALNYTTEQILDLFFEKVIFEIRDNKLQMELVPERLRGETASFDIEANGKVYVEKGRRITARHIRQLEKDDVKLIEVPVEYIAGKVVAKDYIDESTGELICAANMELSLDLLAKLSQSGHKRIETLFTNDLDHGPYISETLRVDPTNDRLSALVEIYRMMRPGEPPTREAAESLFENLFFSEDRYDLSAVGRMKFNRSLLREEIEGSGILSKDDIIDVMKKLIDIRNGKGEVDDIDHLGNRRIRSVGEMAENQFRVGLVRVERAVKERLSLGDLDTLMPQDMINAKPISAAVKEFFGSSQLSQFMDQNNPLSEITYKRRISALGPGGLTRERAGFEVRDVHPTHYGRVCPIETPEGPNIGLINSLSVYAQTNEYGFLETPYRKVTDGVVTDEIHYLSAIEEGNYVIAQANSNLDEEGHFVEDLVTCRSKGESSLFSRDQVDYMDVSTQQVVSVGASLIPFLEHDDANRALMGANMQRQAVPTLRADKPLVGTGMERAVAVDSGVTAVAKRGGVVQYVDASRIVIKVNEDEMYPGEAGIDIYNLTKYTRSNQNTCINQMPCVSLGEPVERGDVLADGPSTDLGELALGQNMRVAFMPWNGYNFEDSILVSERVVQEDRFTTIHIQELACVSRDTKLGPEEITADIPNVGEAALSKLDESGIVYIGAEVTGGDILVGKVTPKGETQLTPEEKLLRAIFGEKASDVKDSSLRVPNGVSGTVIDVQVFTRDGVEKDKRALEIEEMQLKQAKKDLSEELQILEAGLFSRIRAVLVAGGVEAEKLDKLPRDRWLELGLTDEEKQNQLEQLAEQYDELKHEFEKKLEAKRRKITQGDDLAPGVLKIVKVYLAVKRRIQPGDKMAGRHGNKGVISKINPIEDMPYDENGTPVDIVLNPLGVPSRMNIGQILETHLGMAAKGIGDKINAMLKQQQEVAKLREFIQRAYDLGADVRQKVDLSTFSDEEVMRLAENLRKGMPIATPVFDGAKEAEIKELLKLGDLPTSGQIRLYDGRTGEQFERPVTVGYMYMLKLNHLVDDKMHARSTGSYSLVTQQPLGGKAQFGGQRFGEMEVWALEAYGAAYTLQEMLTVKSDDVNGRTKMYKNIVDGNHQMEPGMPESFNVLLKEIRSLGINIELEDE

In general, pIC50 refers to the IC50 on a negative log10 scale, so that one unit is a factor of ten. For `CO[C@H]1/C=C/O[C@@]2(C)Oc3c(C)c(O)c4c(=O)c(c5oc6cccc(OCCCCN7CCN(CCn8ccnc8)CC7)c6nc-5c4c3C2=O)NC(=O)/C(C)=C\C=C\[C@H](C)[C@H](O)[C@@H](C)[C@@H](O)[C@@H](C)[C@H](OC(C)=O)[C@@H]1C`, the pIC50 in assay [1] is ≤ 2.70; in assay [2], 5.70; in assay [3] it was 7.62.
Regarding `CCN(CC)CCOc1cccc2oc3c4c(=O)c5c(O)c(C)c6c(c5c-3nc12)C(=O)[C@@](C)(O/C=C/[C@H](OC)[C@@H](C)[C@@H](OC(C)=O)[C@H](C)[C@H](O)[C@H](C)[C@@H](O)[C@@H](C)/C=C/C=C(/C)C(=O)N4)O6`, the figures for the pIC50 in assay [1], in assay [2] and in assay [3] were 2.94, 4.46 and 7.24, respectively.
Consider `CO[C@H]1/C=C/O[C@@]2(C)Oc3c(C)c(O)c4c(O)c(c(/C=N/N5CCN(C)CC5)c(O)c4c3C2=O)NC(=O)/C(C)=C\C=C\[C@H](C)[C@H](O)[C@@H](C)[C@@H](O)[C@@H](C)[C@H](OC(C)=O)[C@@H]1C` [RIFAMPIN], for which the negative-log IC50 (pIC50) is 7.77 in assay [4], 2.95 in assay [1], 3.63 in assay [2] and 7.92 in assay [3].
For the molecule `CO[C@H]1/C=C/O[C@@]2(C)Oc3c(C)c(O)c4c(=O)c(c5oc6cccc(OCCCCN7CCN(C(=O)Cn8ccnc8)CC7)c6nc-5c4c3C2=O)NC(=O)/C(C)=C\C=C\[C@H](C)[C@H](O)[C@@H](C)[C@@H](O)[C@@H](C)[C@H](OC(C)=O)[C@@H]1C`, the pIC50 was 2.80 in assay [1], 4.39 in assay [2] and 7.68 in assay [3].
As for `CO[C@H]1/C=C/O[C@@]2(C)Oc3c(C)c(O)c4c(=O)c(c5oc6cc(N7CCN(CC(C)C)CC7)cc(O)c6nc-5c4c3C2=O)NC(=O)/C(C)=C\C=C\[C@H](C)[C@H](O)[C@@H](C)[C@@H](O)[C@@H](C)[C@H](OC(C)=O)[C@@H]1C` [RIFALAZIL], the pIC50 is 3.52 in assay [1], 3.69 in assay [2] and > 8.00 in assay [3].

Values taken from ChEMBL document CHEMBL2380284, “X-ray crystal structures of the Escherichia coli RNA polymerase in complex with benzoxazinorifamycins” (J Med Chem, 2013).
